# Compounds with a hit are over-represented: about 9.6% of the library has one in this group of screens.
# TNAP inh hiacc – human TNAP enzyme inhibitors, primary screen, biochemical, luminescent, high phosphate acceptor level, uHTS | inhibition, % at 20 µM | 200,000 compounds, 0.03% hits | Alkaline phosphatase, tissue-nonspecific isozyme (Homo sapiens), P05186 | purified TNAP, CDP-star luminescence, 1 M DEA | AID 1135, 2008;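 active = over 50% inhibition of tissue-nonspecific alkaline phosphatase at 20 µM in the single-dose screen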;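 also: plate controls were DMSO wells for no effect and EDTA-quenched wells as full inhibition for full effect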
# Target sequence (P05186 whole entry, looked up): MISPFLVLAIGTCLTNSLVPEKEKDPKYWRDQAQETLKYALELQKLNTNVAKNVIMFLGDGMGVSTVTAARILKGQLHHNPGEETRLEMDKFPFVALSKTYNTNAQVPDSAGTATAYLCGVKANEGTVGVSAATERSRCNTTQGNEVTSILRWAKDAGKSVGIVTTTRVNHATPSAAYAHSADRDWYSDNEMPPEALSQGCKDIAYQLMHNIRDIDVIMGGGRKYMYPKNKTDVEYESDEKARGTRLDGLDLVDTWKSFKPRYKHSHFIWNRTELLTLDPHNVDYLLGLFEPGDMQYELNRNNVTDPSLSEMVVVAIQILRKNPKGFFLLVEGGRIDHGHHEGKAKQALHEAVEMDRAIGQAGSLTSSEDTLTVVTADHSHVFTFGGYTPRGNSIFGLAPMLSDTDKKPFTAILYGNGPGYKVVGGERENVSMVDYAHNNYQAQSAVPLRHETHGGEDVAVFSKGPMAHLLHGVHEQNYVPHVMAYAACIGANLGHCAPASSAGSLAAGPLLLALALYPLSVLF
# L major viab – Leishmania major promastigote growth inhibition, primary screen. AID 1063, 2008. Leishmania major promastigotes, resazurin fluorescence viability. 200,000 compounds, 9% hits. inhibition, % at 10 µM; in the data active = inhibition above about 50%;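 also: promastigotes grown with compound for 44 hours at 28 °C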
# bCat KO growth – primary screen for growth suppressors in beta-catenin knockout HCT116 cells (colon tumor, human). HCT116 beta-catenin knockout viability, CellTiter-Glo, 60 h; hits give low values. viability, % at 10 µM. 140,000 compounds, 1.5% hits;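 active = viability at or under a set limit, the compound median less 4 SD, cut at about 6% in these data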;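 also: 0% = Hyamine 1622 control at 20 µM and 100% = untreated cell control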
# TNAP act hi DEA – TNAP activators at high phosphate acceptor level, primary screen, biochemical, luminescence, uHTS | activation factor at 20 µM | AID 1136, 2008 | 200,000 tested, under 10 active | purified TNAP, CDP-star luminescence, 1 M DEA, 30 min; hits give high values; 0 = EDTA background, 1 = DMSO-only activity;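 active = activation factor at least 2 at 20 µM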
#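 Assay system: human TNAP; Input: enzyme diluted 1/800 final; Reagent: CDP-star luminogenic substrate at 100 µM final; Timing: 30 min, room temperature; Signal: luminescence; Evaluation: TNAP activation factor scaled between EDTA and DMSO control wells.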
# TNAP inh no acc – human TNAP enzyme inhibitors, primary screen, biochemical, luminescent, no phosphate acceptor, uHTS | Alkaline phosphatase, tissue-nonspecific isozyme (Homo sapiens), P05186 | purified TNAP, CDP-star luminescence, 30 min | inhibition, % at 20 µM | 200,000 compounds, 0.26% hits;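 active = tissue-nonspecific alkaline phosphatase inhibition above about 50% at 20 µM in the single-dose screen, limit read from the data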;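 also: 0% = DMSO negative control and 100% = EDTA positive control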
# PTEN del growth – growth suppression of PTEN-null HCT116, primary screen, cell-based, CellTiter-Glo; HCT116 PTEN-null viability, 60 h; hits give low values; viability, % at 10 µM; 140,000 compounds, 1.2% hits; AID 827, 2007;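 active = viability at or below a set limit, 4 SD under the median of all tested compounds, cut at about 3.7% in these data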;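 also: PTEN knockout HCT116 line with beta catenin targeted HCT116 as companion control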
# Starred values were filed as active, the others as inactive; . = no result shown.
SMILES,TNAP inh hiacc,L major viab,bCat KO growth,TNAP act hi DEA,TNAP inh no acc,PTEN del growth
C=CCNc1nc(NCC)nc(N2CCOCC2)n1,-6,4,99,1.1,-18,89
CCOc1ccc(C(CC(=O)O)NC(=O)C(Sc2ccccc2)c2ccccc2)cc1 (stereo unspecified),-2,-5,.,1,-11,.
COc1ccc(-n2c(C)cc(-c3csc(NC(=O)c4ccc(S(=O)(=O)N(C)C)cc4)n3)c2C)cc1,2,63*,96,1,-9,90
CCCNC(=O)Cn1c(=O)/c(=C\c2ccc(-c3ccc([N+](=O)[O-])cc3)o2)s/c1=C\C(=O)C(C)(C)C,34,73*,12,0.7,28,7
CC1CCN(S(=O)(=O)c2ccc3ccccc3c2)CC1,-5,-6,100,1.1,-7,101
CC1CN(C(=O)c2cccn(Cc3c(Cl)cccc3Cl)c2=O)CC(C)O1 (stereo unspecified),-5,-4,.,1,-11,.
COC(=O)C(Sc1nc(C)cc(C)c1C#N)c1ccccc1 (stereo unspecified),-3,98*,112,1,-7,99
Cc1ccc(-n2c(C)cc(/C=N/NC(=O)c3ccc(CN4CCOCC4)cc3)c2C)cc1,-1,53*,67,1,-8,55
O=c1[nH][nH]c(-c2ccccc2O)c1C(C[N+](=O)[O-])c1ccccc1 (stereo unspecified),22,98*,5.7*,0.8,26,4
Cc1ccc2c(c1C)OC(=O)CC2(C)C,-2,22,87,1,-11,98
Cc1ccc(C(C(=O)NC2CCCCC2)N(C(=O)Cc2c[nH]c3ccccc23)c2ccccc2C)o1 (stereo unspecified),-4,15,43,1,-18,41
CCOc1ccc(NC(=O)c2cc3cc4ccc(OC)cc4nc3o2)cc1,0,100*,73,1,-32,88
COc1ccc(CC(=O)OC(C)CN2CCOCC2)cc1 (stereo unspecified),-9,-4,.,1.1,-12,.
CCc1cc(=O)oc2c(C)c(OCC(=O)N3CCCc4ccccc43)ccc12,-3,89*,93,1,0,83
O=C(C1CCN(c2ccc(N3CCOCC3)nn2)CC1)N1CCN(c2ccc(F)cc2)CC1,-6,97*,93,1.1,-16,89
COc1ccc(NS(=O)(=O)c2ccc(OC)c(N(C)S(=O)(=O)c3ccc(Cl)cc3)c2)cc1,-3,100*,13,1,-6,23
O=C1CC2(CCCC2)CC(=O)N1CCCCN1CCN(c2ncccn2)CC1,2,60*,97,1,-4,98
COC(=O)C(C(=O)OC)C(C[N+](=O)[O-])c1ccc(OC)c(OC)c1 (stereo unspecified),-4,100*,65,1,-12,84
O=c1c2oc3ccccc3c2ncn1Cc1ccc(Cl)cc1,-1,1,.,1,6,.
Cc1ccc(Cl)cc1NC(=S)N(Cc1cccnc1)Cc1ccccc1Cl,-5,99*,.,1,-16,.
Cc1ccc(C)c(NC(=S)NC(NC(=O)/C=C/c2ccccc2)C(Cl)(Cl)Cl)c1 (stereo unspecified),-7,-8,15,1.1,-14,13
O=[N+]([O-])c1ccc(Sc2cccc3cccnc23)c([N+](=O)[O-])c1,-2,96*,1.6*,1,1,2.2*
CC(C)(C)n1nnnc1C(c1cccnc1)N(Cc1ccccc1)Cc1ccco1 (stereo unspecified),-2,85*,52,1,-2,58
COc1ccc(CC(=O)NNS(=O)(=O)c2ccccc2)cc1OC,-8,-9,.,1.1,-11,.
CCOC(=O)c1c(C)[nH]c(C(=O)CSc2nnc(-c3cccs3)n2Cc2ccccc2)c1C,-6,-5,87,1.1,2,95
O=C(N/N=C\c1ccc(-c2ccccc2[N+](=O)[O-])o1)C1COc2cc3ccccc3cc2O1 (stereo unspecified),-2,96*,91,1,0,80
CCS(=O)(=O)NCC(c1cccnc1)N1CCN(c2ccc(F)cc2)CC1 (stereo unspecified),1,69*,95,1,-5,100
CC(=O)O/N=C/c1c(N2CCOCC2)n(C)c2ccccc12,-6,99*,12,1.1,-3,8
